From ChEMBL document CHEMBL4715736, “Identification of anticancer agents based on the thieno[2,3-b]pyridine and 1H-pyrazole molecular scaffolds” (2016)

Tests used:
Format in all cases: functional
MCF7 [1] = test: Growth inhibition of human MCF7 cells incubated for 48 hrs by sulforhodamine B assay
In short: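 NCI60 panel at the NCI Developmental Therapeutics Program. Only compounds active in the 10 µM screen went to dose-response testing. GI50, the concentration giving 50% of maximal inhibition of proliferation, and TGI, the concentration giving total growth inhibition, were derived from the dose-response curves.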

SF-539 [2] = test: Growth inhibition of human SF-539 cells assessed as cell growth at 100 uM incubated for 48 hrs by sulforhodamine B assay relative to control; conditions: read-out: Activity
SK-OV-3 = test: Growth inhibition of human SK-OV-3 cells assessed as cell growth at 0.01 uM incubated for 48 hrs by sulforhodamine B assay relative to control; conditions: read-out: Activity
TK-10 = test: Growth inhibition of human TK-10 cells assessed as cell growth at 100 uM incubated for 48 hrs by sulforhodamine B assay relative to control; conditions: read-out: Activity
HOP-62 = test: Growth inhibition of human HOP-62 cells assessed as cell growth at 1 uM incubated for 48 hrs by sulforhodamine B assay relative to control; conditions: read-out: Activity
T47D = test: Growth inhibition of human T47D cells assessed as cell growth at 0.1 uM incubated for 48 hrs by sulforhodamine B assay relative to control; conditions: read-out: Activity
RXF 393 [3] = test: Growth inhibition of human RXF 393 cells assessed as cell growth at 0.01 uM incubated for 48 hrs by sulforhodamine B assay relative to control; conditions: read-out: Activity
RXF 393 [4] = test: Growth inhibition of human RXF 393 cells assessed as cell growth at 0.1 uM incubated for 48 hrs by sulforhodamine B assay relative to control; conditions: read-out: Activity
SF-295 = test: Growth inhibition of human SF-295 cells incubated for 48 hrs by sulforhodamine B assay
In short: (§1)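 NCI DTP 60-line human tumour panel. Dose-response curves were run only for ligands active in the initial 10 µM screen. GI50 (concentration giving 50% of maximal inhibition of proliferation) and TGI (concentration giving total growth inhibition) were derived from these curves.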

SK-MEL-2 [5] = test: Growth inhibition of human SK-MEL-2 cells assessed as cell growth at 0.01 uM incubated for 48 hrs by sulforhodamine B assay relative to control; conditions: read-out: Activity
SF-539 [6] = test: Growth inhibition of human SF-539 cells incubated for 48 hrs by sulforhodamine B assay; in short: as §1
SW-620 = test: Growth inhibition of human SW-620 cells incubated for 48 hrs by sulforhodamine B assay; in short: as §1
NCI-H522 = test: Growth inhibition of human NCI-H522 cells assessed as cell growth at 1 uM incubated for 48 hrs by sulforhodamine B assay relative to control; conditions: read-out: Activity
RPMI-8226 = test: Growth inhibition of human RPMI-8226 cells assessed as cell growth at 0.01 uM incubated for 48 hrs by sulforhodamine B assay relative to control; conditions: read-out: Activity
MDA-MB-468 = test: Growth inhibition of human MDA-MB-468 cells assessed as cell growth at 0.01 uM incubated for 48 hrs by sulforhodamine B assay relative to control; conditions: read-out: Activity
MOLT-4 = test: Growth inhibition of human MOLT-4 cells assessed as cell growth at 0.1 uM incubated for 48 hrs by sulforhodamine B assay relative to control; conditions: read-out: Activity
A498 [7] = test: Growth inhibition of human A498 cells assessed as cell growth at 0.01 uM incubated for 48 hrs by sulforhodamine B assay relative to control; conditions: read-out: Activity
In short: (§2)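 NCI Developmental Therapeutics Program NCI60 panel. Compounds that were active in the 10 µM one-dose screen went on to dose–response testing. Growth at each concentration is expressed relative to untreated control (100%). GI50 (concentration giving 50% of maximal inhibition of proliferation) and TGI (concentration giving total growth inhibition) were derived from the curves.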

A498 [8] = test: Growth inhibition of human A498 cells incubated for 48 hrs by sulforhodamine B assay; in short: as §2
U-251 = test: Growth inhibition of human U-251 cells assessed as cell growth at 100 uM incubated for 48 hrs by sulforhodamine B assay relative to control; conditions: read-out: Activity
MCF7 [9] = test: Growth inhibition of human MCF7 cells assessed as cell growth at 1 uM incubated for 48 hrs by sulforhodamine B assay relative to control; conditions: read-out: Activity
SK-MEL-2 [10] = test: Growth inhibition of human SK-MEL-2 cells assessed as cell growth at 0.1 uM incubated for 48 hrs by sulforhodamine B assay relative to control; conditions: read-out: Activity
A549 = test: Growth inhibition of human A549/ATCC cells assessed as cell growth at 0.01 uM incubated for 48 hrs by sulforhodamine B assay relative to control; conditions: read-out: Activity; in short: as §2
NCI-H322M [11] = test: Growth inhibition of human NCI-H322M cells assessed as cell growth at 1 uM incubated for 48 hrs by sulforhodamine B assay relative to control; conditions: read-out: Activity
M14 = test: Growth inhibition of human M14 cells assessed as cell growth at 0.1 uM incubated for 48 hrs by sulforhodamine B assay relative to control; conditions: read-out: Activity
NCI-H460 = test: Growth inhibition of human NCI-H460 cells assessed as cell growth at 1 uM incubated for 48 hrs by sulforhodamine B assay relative to control; conditions: read-out: Activity
UO-31 = test: Growth inhibition of human UO-31 cells assessed as cell growth at 0.01 uM incubated for 48 hrs by sulforhodamine B assay relative to control; conditions: read-out: Activity
NCI-H322M [12] = test: Growth inhibition of human NCI-H322M cells assessed as cell growth at 100 uM incubated for 48 hrs by sulforhodamine B assay relative to control; conditions: read-out: Activity
MDA-MB-435 = test: Growth inhibition of human MDA-MB-435 cells assessed as cell growth at 100 uM incubated for 48 hrs by sulforhodamine B assay relative to control; conditions: read-out: Activity
Hs-578T = test: Growth inhibition of human Hs-578T cells assessed as cell growth at 0.1 uM incubated for 48 hrs by sulforhodamine B assay relative to control; conditions: read-out: Activity
COLO 205 = test: Growth inhibition of human COLO 205 cells assessed as cell growth at 1 uM incubated for 48 hrs by sulforhodamine B assay relative to control; conditions: read-out: Activity; in short: as §2
LOX IMVI = test: Growth inhibition of human LOX IMVI cells assessed as cell growth at 0.1 uM incubated for 48 hrs by sulforhodamine B assay relative to control; conditions: read-out: Activity
HCC 2998 = test: Growth inhibition of human HCC 2998 cells assessed as cell growth at 100 uM incubated for 48 hrs by sulforhodamine B assay relative to control; conditions: read-out: Activity; in short: as §2
UACC-257 = test: Growth inhibition of human UACC-257 cells assessed as cell growth at 0.01 uM incubated for 48 hrs by sulforhodamine B assay relative to control; conditions: read-out: Activity
OVCAR-8 = test: Growth inhibition of human OVCAR-8 cells assessed as cell growth at 0.1 uM incubated for 48 hrs by sulforhodamine B assay relative to control; conditions: read-out: Activity
[13] = read-out: LC50 (the source's name)

Compound: Cc1ccc(NC(=O)c2sc3nc4c(cc3c2N)C(=O)CCC4)cc1C
- GI50 (MCF7 [1]): 339 nM
- TGI (MCF7 [1]): > 100000 nM
- CC50 (MCF7 [1]; [13]): > 100000 nM
- growth at 100 µM (SF-539 [2]): 7%
- growth at 0.01 µM (SK-OV-3): 103%
- growth at 100 µM (TK-10): 47%
- growth at 1 µM (HOP-62): 40%
- growth at 0.1 µM (T47D): 97%
- growth at 0.01 µM (RXF 393 [3]): 87%
- growth at 0.1 µM (RXF 393 [4]): 82%
- GI50 (SF-295): 328 nM
- LC50 (concentration killing 50% of cells) (SF-295): > 100000 nM
- TGI (SF-295): > 100000 nM
- growth at 0.01 µM (SK-MEL-2 [5]): 105%
- GI50 (SF-539 [6]): 404 nM
- CC50 (SF-539 [6]; [13]): > 100000 nM
- GI50 (SW-620): 400 nM
- LC50 (concentration killing 50% of cells) (SW-620): > 100000 nM
- TGI (SW-620): > 100000 nM
- growth at 1 µM (NCI-H522): 1%
- growth at 0.01 µM (RPMI-8226): 99%
- growth at 0.01 µM (MDA-MB-468): 95%
- growth at 0.1 µM (MOLT-4): 106%
- growth at 0.01 µM (A498 [7]): 89%
- GI50 (A498 [8]): 198 nM
- CC50 (A498 [8]; [13]): > 100000 nM
- growth at 100 µM (U-251): -9%
- growth at 1 µM (MCF7 [9]): 18%
- growth at 0.1 µM (SK-MEL-2 [10]): 90%
- growth at 0.01 µM (A549): 100%
- growth at 1 µM (NCI-H322M [11]): 49%
- growth at 0.1 µM (M14): 86%
- growth at 1 µM (NCI-H460): 11%
- growth at 0.01 µM (UO-31): 81%
- growth at 100 µM (NCI-H322M [12]): 37%
- growth at 100 µM (MDA-MB-435): -46%
- growth at 0.1 µM (Hs-578T): 88%
- growth at 1 µM (COLO 205): -13%
- growth at 0.1 µM (LOX IMVI): 98%
- growth at 100 µM (HCC 2998): 5%
- growth at 0.01 µM (UACC-257): 96%
- growth at 0.1 µM (OVCAR-8): 100%
